Data from article PMC10413468 (ACS Omega, 2023).

Columns and labels:
[1] = tested on: HeLa (human cervical cancer) cells; test: MTT cytotoxicity assay, HeLa; format: cell-based; conditions: read-out: IC50 HeLa (cancer), cervical, 48 h, mean ± SD
Method in brief: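 HeLa cervical cancer cells maintained in high-glucose D-MEM with 10% FBS and penicillin/streptomycin at 37 °C, 5% CO2. 1 × 10^4 cells/well incubated 48 h with dicopper complexes (1–400 or 1–1000 μM) or cisplatin (0.1–20 μM); blank and control wells got medium only. PBS wash, MTT (0.5 mg mL–1, 3 h), formazan dissolved in DMSO. IC50 from viability vs log[conc]; ≥3 repeats, mean ± SD.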

[2] = tested on: A549 (human lung cancer) cells; test: MTT cytotoxicity assay, A549; format: cell-based
Method in brief: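 A549 lung cancer cells grown in low-glucose DMEM with 10% FBS and penicillin/streptomycin (37 °C, 5% CO2). Plated at 1 × 10^4 cells/well. Treated 48 h with dicopper complexes (1–400 or 1–1000 μM) or cisplatin (0.1–20 μM). Wells rinsed with PBS, then MTT 0.5 mg mL–1 for 3 h and DMSO. IC50 from viability vs log[conc]; ≥3 repeats, mean ± SD. SF = IC50(WI-38)/IC50(A549).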

[3] = tested on: WI-38 (human lung fibroblast normal) cells; test: MTT cytotoxicity assay, WI-38; format: cell-based; conditions: read-out: IC50 WI-38 (normal), lung, 48 h, mean ± SD
Method in brief: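 WI-38 lung fibroblast normal cells grown in Eagle's MEM with 10% FBS and penicillin/streptomycin at 37 °C, 5% CO2. 1 × 10^4 cells/well given dicopper complexes (1–400 or 1–1000 μM) or cisplatin (0.1–20 μM) for 48 h; medium-only controls. PBS rinses, MTT 0.5 mg mL–1 for 3 h, DMSO solubilisation. IC50 from viability vs log[conc]; ≥3 repeats, mean ± SD.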

[4] = tested on: PK-59 (pancreas cancer) cells; test: MTT cytotoxicity assay, PK-59; format: cell-based, human
Method in brief: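 PK-59 pancreas cancer cells cultured in RPMI 1640 with 10% FBS and penicillin/streptomycin (37 °C, humidified 5% CO2). 1 × 10^4 cells/well exposed 48 h to dicopper complexes (1–400 or 1–1000 μM) or cisplatin (0.1–20 μM). After PBS rinses, MTT 0.5 mg mL–1 for 3 h, then DMSO. IC50 from viability vs log[conc]; ≥3 repeats, mean ± SD. SF = IC50(2C6)/IC50(PK-59).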

[5] = tested on: 2C6 (human embryonic pancreas normal) cells; test: MTT cytotoxicity assay, 2C6; format: cell-based; conditions: read-out: IC50 2C6 (normal), pancreas, 48 h, mean ± SD
Method in brief: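 2C6 pancreas normal cells kept in Ham F10 with 10% newborn calf serum, 5% FBS, 2.5% horse serum and penicillin/streptomycin at 37 °C, 5% CO2. Seeded at 1 × 10^4 cells/well. Exposed 48 h to dicopper complexes (1–400 or 1–1000 μM) or cisplatin (0.1–20 μM); medium-only controls. PBS rinses, MTT 0.5 mg mL–1 for 3 h, DMSO solubilisation. IC50 from viability vs log[conc]; ≥3 repeats, mean ± SD.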

For `N.N.[Cl][Pt][Cl]` [cisplatin], the IC50 [1] was 930 ± 10 nM, the “SF (selectivity factor), lung” value ([2]; (IC50 of normal cells)/(IC50 of cancer cells), WI-38/A549, 48 h) was 2.5 and the IC50 ([2]; read-out: IC50 A549 (cancer), lung, MTT assay, 48 h, mean ± SD) was 1830 ± 30 nM. For the same compound, the IC50 [3] was 4550 ± 30 nM, the “SF (selectivity factor), pancreas” value ([4]; (IC50 of normal cells)/(IC50 of cancer cells), 2C6/PK-59, 48 h) was 0.6 and the IC50 ([4]; read-out: IC50 PK-59 (cancer), pancreas, MTT assay, 48 h, mean ± SD) was 2010 ± 20 nM. It also gave an IC50 [5] of 1150 ± 80 nM.
